For two compounds, zone of inhibition, IC50 and Activity results are on record in ChEMBL document CHEMBL2177069, “Novel peptidomimetic compounds containing redox active chalcogens and quinones as potential anticancer agents” (Eur J Med Chem, 2012).

Molecules are shown by their SMILES. Activity calls are given as the source filed them. The rule behind the calls is not given here. Some results are limits rather than exact numbers.

Data set [1] deals with Saccharomyces cerevisiae. As to the kind of experiment: Growth inhibition of PST2-deficient Saccharomyces cerevisiae YDR032C mutant at 20 ug/disc 24 to 48 hrs by agar diffusion assay. Conditions: read-out: DIZ. The class given is functional. A digest of the protocol:
(§1)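 S. cerevisiae deletion mutants or wild type grown on YPD, seeded into liquid agar medium at an optical density of 0.1. 6 mm paper discs soaked with methanolic compound solution were placed on the plates and incubated at 30 °C. Growth was checked after 1 and 2 days, and the inhibition zone diameter was recorded in mm.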

Data set [2] concerns Saccharomyces cerevisiae. As to the kind of experiment: Growth inhibition of UFD2-deficient Saccharomyces cerevisiae YDL190C mutant at 20 ug/disc after 24 to 48 hrs by agar diffusion assay. The data set is classed as functional. Conditions: read-out: DIZ. A digest of the protocol:
as §1
In general terms: In agar diffusion tests the substance spreads into inoculated agar from a disc or well.

Data set [3] has as its system A-431. As to the kind of experiment: Cytotoxicity against human A431 cells after 24 hrs by MTT assay. The data set is classed as functional, cell-based. Conditions: A-431, 24 h. A digest of the protocol: (§2)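 MTT assay. Cells were seeded at 50,000 cells/mL in medium with 10% fetal calf serum and grown for two days at 37 °C, 10% CO2. Serial dilutions of compound were then added for 24 h. MTT was added (final 0.5 mg/mL) for 2 h, and the formazan was pelleted, washed, dissolved in isopropanol with 0.4% HCl and read at 590 nm. IC50 is the concentration giving 50% of untreated-control absorbance, taken from dose-response curves; mean of two parallel experiments.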

Data set [4] concerns Saccharomyces cerevisiae. Kind of data set: Growth inhibition of RCK1-deficient Saccharomyces cerevisiae YGL158W mutant at 20 ug/disc after 24 to 48 hrs by agar diffusion assay. The class given is functional. Conditions: read-out: DIZ. The essentials:
as §1

Data set [5] relates to A498. As to the kind of experiment: Cytotoxicity against human A498 cells after 24 hrs by MTT assay. The class given is functional, cell-based. Conditions: A498, 24 h. A digest of the protocol:
as §2
(Tetrazolium dyes change colour on reduction, which living cells bring about.)

The subject of data set [6] is Saccharomyces cerevisiae. Kind of data set: Growth inhibition of wild type Saccharomyces cerevisiae BY4741 at 20 ug/disc after 24 to 48 hrs by agar diffusion assay. The settings on record: read-out: DIZ. The data set is classed as functional. A digest of the protocol: as §1
For data set [7], the system named is HUVEC. As to the kind of experiment: Induction of oxidative stress in human HUVEC cells assessed as increase in hydrogen peroxide free radical production after 1 hr by DCF-based fluorescence spectrophotometric analysis. The data set is classed as cell-based. The essentials: (§3)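 Cells were seeded at 10^5 per well and given graded compound concentrations for 1 h. They were then loaded with DHE or DCF probe for 30 min in the dark. Fluorescence was read immediately: DHE ex 540/em 600 nm; DCF ex 485/em 528 nm. Results were expressed as arbitrary units per 10^5 cells.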

For data set [8], the system named is MCF7. As to the kind of experiment: Cytotoxicity against human MCF7 cells after 24 hrs by MTT assay. The class given is functional, cell-based. The settings on record: MCF7, 24 h. A digest of the protocol:
as §2

The test system of data set [9] is Saccharomyces cerevisiae. As to the kind of experiment: Growth inhibition of POS5-deficient Saccharomyces cerevisiae YPL188W mutant at 20 ug/disc after 24 to 48 hrs by agar diffusion assay. The data set is classed as functional. Conditions: read-out: DIZ. The essentials:
as §1

A short description of data set [10]: Cytotoxicity against human PHF cells after 24 hrs by MTT assay. The data set is classed as cell-based. The essentials: as §2
For data set [11], the system named is HUVEC. Kind of data set: Induction of oxidative stress in human HUVEC cells assessed as increase in superoxide free radical production after 1 hr by DHE-based by fluorescence spectrophotometric analysis. The class given is cell-based. The essentials: as §3
For data set [12], the system named is A-431. Kind of data set: Induction of oxidative stress in human A431 cells assessed as increase in superoxide free radical production after 1 hr by DHE-based by fluorescence spectrophotometric analysis. The class given is functional, cell-based. The essentials: as §3
Data set [13] deals with Saccharomyces cerevisiae. Kind of data set: Growth inhibition of GSH2-deficient Saccharomyces cerevisiae YOL049W mutant at 20 ug/disc after 24 to 48 hrs by agar diffusion assay. The class given is functional. Conditions: read-out: DIZ. A digest of the protocol: as §1
Data set [14] has as its system Saccharomyces cerevisiae. As to the kind of experiment: Growth inhibition of COX17-deficient Saccharomyces cerevisiae YLL009C mutant at 20 ug/disc after 24 to 48 hrs by agar diffusion assay. The class given is functional. The settings on record: read-out: DIZ. The essentials:
as §1

Data set [15] deals with Saccharomyces cerevisiae. Kind of data set: Growth inhibition of GTT2-deficient Saccharomyces cerevisiae YLL060C mutant at 20 ug/disc after 24 to 48 hrs by agar diffusion assay. The data set is classed as functional. Conditions: read-out: DIZ. The essentials: as §1
For data set [16], the system named is Saccharomyces cerevisiae. As to the kind of experiment: Growth inhibition of SOD1-deficient Saccharomyces cerevisiae YJR104C mutant at 20 ug/disc after 24 to 48 hrs by agar diffusion assay. The data set is classed as functional. The settings on record: read-out: DIZ. The essentials:
as §1

The subject of data set [17] is Saccharomyces cerevisiae. As to the kind of experiment: Growth inhibition of SOD2-deficient Saccharomyces cerevisiae YHR008C mutant at 20 ug/disc 24 to 48 hrs by agar diffusion assay. The class given is functional. Conditions: read-out: DIZ. The essentials: as §1
For data set [18], the system named is HUVEC. Kind of data set: Cytotoxicity against human HUVEC cells after 24 hrs by MTT assay. The class given is cell-based. The essentials:
as §2

Data set [19] has as its system Saccharomyces cerevisiae. As to the kind of experiment: Growth inhibition of WSC4-deficient Saccharomyces cerevisiae YHL028W mutant at 20 ug/disc 24 to 48 hrs by agar diffusion assay. The data set is classed as functional. Conditions: read-out: DIZ. The essentials: as §1
For data set [20], the system named is MCF7. Kind of data set: Induction of Cell cycle arrest in human MCF7 cells assessed as G0/1 phase cells at IC50 concentration after 24 hrs by PI-staining based flow cytometric analysis (reference value: 68%). The class given is functional. The essentials: (§4)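 MCF-7 cells (10^6) were treated for 24 h, with methanol as the vehicle control. Cells were fixed in cold 70% methanol at 4 °C for one day, washed with PBS, and permeabilized with 0.1% saponin in PBS. They were stained with propidium iodide plus RNase for 30 min. DNA content was read by flow cytometry, giving percentages of cells per cell-cycle phase.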
A general note: Flow cytometry measures light scatter and fluorescence of single cells or particles in a stream.

Data set [21] relates to A-431. Kind of data set: Induction of apoptosis in human A431 cells assessed as early apoptotic cells at 8 uM after 12 hrs by FITC-annexin V/PI staining-based flow cytometric analysis (reference value: 0.6%). The data set is classed as functional.
Data set [22] deals with A-431. As to the kind of experiment: Induction of apoptosis in human A431 cells assessed as late apoptotic cells at 11 uM after 12 hrs by FITC-annexin V/PI staining-based flow cytometric analysis (reference value: 7.4%). The data set is classed as functional.
The subject of data set [23] is A-431. As to the kind of experiment: Induction of apoptosis in human A431 cells assessed as caspase3/7 activation at 2.8 uM after 24 hrs by caspase-Glo assay. The class given is functional, cell-based. A digest of the protocol:
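A-431 cells (20,000/well, 384-well) were incubated with compound for 1, 2, 4, 6, 12 and 24 h in the dark at 37 °C, 5% CO2. Caspase-Glo 3/7 reagent was added for 30 min at room temperature in the dark. Luminescence was then read on a plate luminometer.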

The test system of data set [24] is MCF7. As to the kind of experiment: Induction of Cell cycle arrest in human MCF7 cells assessed as S phase cells at IC50 concentration after 24 hrs by PI-staining based flow cytometric analysis (reference value: 19%). The data set is classed as functional. The essentials:
as §4

For data set [25], the system named is A-431. As to the kind of experiment: Induction of apoptosis in human A431 cells assessed as late apoptotic cells at 13 uM after 12 hrs by FITC-annexin V/PI staining-based flow cytometric analysis (reference value: 7.4%). The data set is classed as functional.
Data set [26] has as its system A-431. Kind of data set: Induction of apoptosis in human A431 cells assessed as late apoptotic cells at 8 uM after 12 hrs by FITC-annexin V/PI staining-based flow cytometric analysis (reference value: 7.4%). The data set is classed as functional.
For data set [27], the system named is MCF7. Kind of data set: Induction of oxidative stress in human MCF7 cells assessed as decrease in GSH level at 5 uM after 1 hr by DTNB assay relative to control. The class given is functional. Also on record: scale not given: the % may be the effect or the level left. A digest of the protocol:
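MCF-7 cells (10^6) were treated for 1 h at 37 °C, trypsinized, and washed twice with cold PBS. GSH was extracted with chilled 5% metaphosphoric acid at 4 °C for 2 h, then the lysate was centrifuged. Supernatant was mixed with 0.2 M sodium phosphate pH 8.0 and 0.04 mM DTNB for 10 min at room temperature. Absorbance was read at 412 nm against a reagent blank, and GSH was quantified from a standard curve.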

The subject of data set [28] is A-431. As to the kind of experiment: Induction of apoptosis in human A431 cells assessed as early apoptotic cells at 13 uM after 12 hrs by FITC-annexin V/PI staining-based flow cytometric analysis (reference value: 0.6%). The data set is classed as functional.
Data set [29] relates to MCF7. Kind of data set: Induction of Cell cycle arrest in human MCF7 cells assessed as G2/M phase cells at IC50 concentration after 24 hrs by PI-staining based flow cytometric analysis (reference value: 13%). The data set is classed as functional. The essentials: as §4
Data set [30] concerns A-431. Kind of data set: Induction of apoptosis in human A431 cells assessed as early apoptotic cells at 11 uM after 12 hrs by FITC-annexin V/PI staining-based flow cytometric analysis (reference value: 0.6%). The class given is functional.
In data set [31] the test system is A-431. Kind of data set: Induction of apoptosis in human A431 cells after 12 hrs by FITC-annexin V/PI staining-based flow cytometric analysis. The data set is classed as functional, cell-based.

By IC50 is commonly meant the concentration that inhibits the measured activity by half.

Regarding `CC1=C(SCCC(=O)OC(CC[Se]c2ccccc2)C(=O)NC(C)(C)C)C(=O)c2ccccc2C1=O` (configuration not stated), the zone of inhibition at 20 µg/disc in data set [1] was found to be 12 mm; in data set [2], 10 mm; in [4], 0 mm; in data set [6], 0 mm; in [9], 0 mm; in data set [13], 0 mm. The zone of inhibition at 20 µg/disc in data set [14] is 10 mm; in data set [15], 0 mm; in data set [16], 10 mm; in data set [17], 0 mm; in [19] it was 11 mm. Moreover, the IC50 in data set [3] was over 100 µM; in data set [5] it was over 100 µM; in data set [8], 26 µM; in [10], 11 µM; in data set [18] it was 13 µM. Further, the Activity result in data set [7] and in data set [11] was “Non-toxic” in each case. The result in [12] was Active.

In the case of `CC1=C([Se]CC(OC(=O)CC[Se]c2ccccc2)C(=O)NCCCCCC(=O)OCc2ccccc2)C(=O)c2ccccc2C1=O` (configuration not stated), the Activity in [20] was found to be 87%; in data set [21], 2.5%; in data set [22], 13.1%; in [24], 6.8%; in [25] it was 29.3%; in data set [26] it was 12.9%. Moreover, the Activity in data set [27] was 62%; in [28], 4.1%; in data set [29], 6%; in data set [30], 7.7%; in data set [31] it was “Dose-dependent effect”. Besides, the zone of inhibition at 20 µg/disc in data set [1] stood at 16 mm; in data set [2] it was 15 mm; in data set [4] it was 15 mm; in data set [6], 0 mm; in data set [9], 17 mm; in data set [13], 15 mm. Further, the zone of inhibition at 20 µg/disc in data set [14] is 15 mm; in [15] it was 25 mm; in [16] it was 14 mm; in data set [17] it was 19 mm; in data set [19], 26 mm. For the same compound, the IC50 in [3] came to 4 µM; in data set [5] it was 4 µM; in data set [8] it was 9 µM; in data set [10], 6 µM; in data set [18], 3 µM. Moreover, the result in data set [23] was Active.
